SMILES strings stand for the structures.

The data set in a line: Toxicity liver stage against HepG2, at 10uM. In kind it is cell-based. On the set-up: test concentration 10 uM, cell line HepG2-A16-CD81EGFP. The note with it: human, HepG2-A16-CD81EGFP cells; read-out: INHIBITION
The method, boiled down:
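Uninfected HepG2-A16-CD81EGFP cells, 3 × 10^3 per well, 1536-well, plated on prespotted compound at 10 μM final, parasite-free screening media added to match infected plates; puromycin 10 μM positive, DMSO 0.5% negative; run in parallel with 48 h PbLuc assay at 37 °C, 5% CO2; viability by CellTiter-Glo luminescence, normalized to controls.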
Regarding `COc1cccc2c3c(c(=O)[nH]c12)CC(C)(C)O3`, the cytotoxicity at 10 µM was -6.1%.
For `C/N=C1\c2cc3cc(OC)ccc3n2CCN1C`, the cytotoxicity at 10 µM was -10.1%.
`CC(C)N[C@@H]1CO[C@H](CNC(=O)c2ccccc2)[C@H]1O`: the cytotoxicity at 10 µM is -5.73%.
`CC(=O)N[C@H]1CCN2C(=O)[C@@H](Cc3c[nH]c4ccccc34)NC(=O)[C@H]12`: the cytotoxicity at 10 µM is -0.639%.
For `COCCCNC(=O)c1cn(C(C)(C)C)c2ncccc12` the value was 0.0915%; for `COc1ccc(C2SC(C)=Nc3c2c(=O)[nH]n3C2CCCC2)cc1O` (stereo not given), 9.98%; for `COc1ccc2nnc(CCCC(=O)NCc3ccccc3F)n2n1`, -0.524%.
For `O=c1cc2c(nn1CN1CCN(c3ccc(F)cc3)CC1)CCC2` the value was -2.15%.
On to `O=C(c1ccoc1)N1CC[C@H]2[C@H]1CCN2CC1CC1`, for which the cytotoxicity at 10 µM was determined as 2.5%.
With `CO[C@@H]1CCN(C(=O)c2cc(C)on2)C[C@@H]1Cc1ccccc1`, the cytotoxicity at 10 µM was 1.11%.
As to `COCC(=O)N1CCc2nc(C(=O)N(C)C)sc2CC1`, the cytotoxicity at 10 µM stood at 15.5%.
Consider `CCc1cnc(N2C[C@@H]3[C@@H](C(=O)NCC(C)C)CCS(=O)(=O)[C@@H]3C2)nc1`, for which the cytotoxicity at 10 µM is -135%.
As for `c1cncc(COCC2CN(Cc3ccco3)Cc3nccn3C2)c1` (stereo not given), the cytotoxicity at 10 µM is -157%.
Turning to `CCC(=O)N1CCC2(CC1)CC(NC(=O)N(C)C)c1cc(C)ccc12` (stereo not given), the cytotoxicity at 10 µM amounted to 8.39%.
Take `Cc1noc([C@H]2CC[C@@H]3[C@@H](CCN3S(=O)(=O)C3CC3)O2)n1`: the cytotoxicity at 10 µM is -1.98%.
As for `O=C(c1c[nH]cn1)N1CCCn2c(nnc2Cn2cccc2)C1`, the figure is 0.399%; as for `COCCNC(=O)c1c(-n2cnnn2)sc2c1CCCC2`, 3.51%; as for `CN(C)CCNC(=O)CNC(=O)N1CCc2c([nH]c3ccc(Cl)cc23)C1`, 7.36%.
With `COc1ccc2c(c1)CC(NC(=O)NCc1cccs1)CO2` (stereo not given), the cytotoxicity at 10 µM stood at 7.52%.
Take `CC(C)N(C)C(=O)C1=NOC2(CCN(C(=O)c3ccc(Cl)cc3)C2)C1` (stereo not given): the cytotoxicity at 10 µM was -16.7%.
Regarding `CCn1cc(CN(C)C(=O)c2cc(C(F)(F)F)n(C)n2)cn1`, the cytotoxicity at 10 µM is 10.4%.
With `Cn1c(=O)n(C)c2nc(Cl)c(CC(=O)c3ccccc3)n2c1=O`, the cytotoxicity at 10 µM was -13.9%.
For `Cc1cc(C)n(CC(=O)N2CCC(c3nc(C(C)C)no3)CC2)n1`, the cytotoxicity at 10 µM is 9.1%.
In the case of `Cc1nc2[nH]cnc(Nc3cc(C)n(C)n3)c-2n1`, the cytotoxicity at 10 µM turned out to be 6.69%.
Turning to `CNC(=O)C1CN(C(=O)Cc2ccc(OC)cc2)Cc2cn(C)nc21` (stereo not given), the cytotoxicity at 10 µM stood at 2.99%.
With `c1cnc(Nc2cncc(C3CCCN(c4cnccn4)C3)n2)nc1` (stereo not given), the cytotoxicity at 10 µM is -8.74%.
For `CC(C)S(=O)(=O)CC(=O)N1CCCC(n2ccnc2)C1` (stereo not given) the value was 10.2%; for `OCCCN1CCCC1c1ccc(Br)cc1` (stereo not given), 2.94%; for `CC(C)C(CCO)NC(=O)Nc1ccc(-c2csnn2)cc1` (stereo not given), -10%.
Regarding `CCc1ncc(C(=O)N2CCN(c3nc(C)cc(OC)n3)CC2)s1`, the cytotoxicity at 10 µM came out at 1.1%.
For `O=C(Cn1ccc(=O)[nH]c1=O)NCC1Cc2ccccc2O1` (stereo not given), the cytotoxicity at 10 µM stood at 3.74%.
As for `CCn1nc(C)c(CNC(=O)NCC(C)(O)c2ccccc2)c1C` (stereo not given), the cytotoxicity at 10 µM was -7.12%.
On to `CN(C)c1ccc(C(=O)N2CCCC2c2ccc(Cl)cc2)nn1` (stereo not given), for which the cytotoxicity at 10 µM is -10.7%.
On to `CCOCCCNC(=O)Cc1cccc(F)c1`, for which the cytotoxicity at 10 µM worked out at 12.1%.
As for `COCCn1cc(C(=O)N2CCCC2c2ccc(F)cc2)ccc1=O` (stereo not given), the figure is -0.12%; as for `O=C(NCC1CC1)c1cnc(-c2ccccc2)nc1`, 7.5%; as for `Cc1cccc(CNC(=O)Nc2ccn(CCCC(=O)N(C)C)n2)c1`, 2%.
In the case of `CC(Oc1ccccc1C(F)(F)F)C(=O)NCC(=O)N1CCCC1` (stereo not given), the cytotoxicity at 10 µM was determined as 5.12%.
As for `Cn1ccnc1COc1ccc(CSc2nnnn2C)cc1`, the figure is -0.613%.
Consider `COCCSc1ccc(C(C)NC(=O)Nc2cn[nH]c2)cc1` (stereo not given), for which the cytotoxicity at 10 µM stood at 8.88%.
As for `Cc1cn2nc(Sc3nnc(C(C)C)n3C)sc2n1`, the figure is 2.3%.
`Brc1cccc(C2(CNCc3cc[nH]c3)CCOCC2)c1`: the cytotoxicity at 10 µM was 8.95%.
For the compound `CS(=O)(=O)NCC(=O)NC1(c2ccc(Cl)c(Cl)c2)CC1`, the cytotoxicity at 10 µM is -10.7%.
Regarding `O=C(CSCc1ccncc1)N(Cc1ccsc1)C1CC1`, the cytotoxicity at 10 µM is -11.2%.
With `NC(=O)c1ccc(NC(=O)CCN2CCCC(N3CCCC3)C2)cc1` (stereo not given), the cytotoxicity at 10 µM is -8.59%.
On to `CCn1nc(C)cc1C(=O)N1C[C@@H]2C[C@@H](c3noc(C)n3)O[C@@H]2C1`, for which the cytotoxicity at 10 µM turned out to be 8.06%.
As for `NC(=O)N1CCc2ncc(CNC(=O)CC3CC3)n2CC1`, the figure is 2.11%.
Take `CC(C)NC(=O)N1CCC2(CC1)Cc1ccccc1CN(C)C2=O`: the cytotoxicity at 10 µM came out at 5.55%.
Regarding `COCCN(C)C(=O)c1nc2c(s1)CCCN2c1ccc(C)nn1`, the cytotoxicity at 10 µM was -2.4%.
For `COCCN1CCN(Cc2ccoc2)Cc2cccnc21` the value was -75%; for `O=C(NCc1ccncc1)C1=NOC2(CCCNC2)C1` (stereo not given), 5.31%.
Take `CCN1CCC(CC(=O)NCc2cc(C)nn2C)CC1`: the cytotoxicity at 10 µM was -14.5%.
`CN1CCC(Cc2noc(CCc3nc4ccccc4nc3O)n2)CC1`: the cytotoxicity at 10 µM amounted to 7.23%.
In the case of `CNc1nc(C)cc(N2CCC(C(=O)O)(n3ccc(C(C)C)n3)CC2)n1`, the cytotoxicity at 10 µM came to 1.52%.
Take `Cc1nc2c(c(=O)n1C)CN(C(=O)C1CCN(C(=O)C3CCC3)CC1)C2`: the cytotoxicity at 10 µM is -3.54%.
As for `O=C(c1ccc(S(=O)(=O)NCc2ccon2)cc1)N1CCCCCC1`, the cytotoxicity at 10 µM stood at 0.424%.
As to `Cc1ccc(C2(O)CCN(C(=O)c3cccc(S(C)(=O)=O)c3)CC2)nc1`, the cytotoxicity at 10 µM is -5.3%.
For `Cc1cc(C2CCCN2C(=O)Cn2c(C)cc(=O)c3ccccc32)on1` (stereo not given) the value was -9.02%; for `O[C@@]1(CNCC2(Cn3ccnc3)CC2)CCCN2CCCC[C@@H]21`, 5.09%; for `CCCN1CC2(CCN(C)CC2)CC1C(=O)NCc1cc(C)nn1C` (stereo not given), 0.318%.
Consider `Cc1ccc(CC2COc3ccccc3C2)c(N)n1` (stereo not given), for which the cytotoxicity at 10 µM is -7.12%.
On to `CCCC1COCCN1Cc1ccc(S(=O)(=O)NC)cc1` (stereo not given), for which the cytotoxicity at 10 µM was -142%.
As for `Cc1cc(=O)[nH]c(CCNC(=O)C(c2ccc(F)cc2)N(C)C)n1` (stereo not given), the figure is -9.78%; as for `CC(C)c1cc(N2CCC(N)CC2)n2nccc2n1`, -18.1%.
For `CC(C)C(NC(=O)NCCNc1ncccn1)c1cccs1` (stereo not given) the value was 2.71%; for `CN(C)c1cc(CNc2cncc(-n3cccn3)n2)ccn1`, 6.26%.
For `O=C(CC(F)(F)F)Nc1cc(F)ccc1OCC1CCCO1` (stereo not given) the value was 5.48%; for `O=C(CCCc1ccccc1)N1CCC(Nc2cccnn2)CC1`, -5.89%; for `Cc1ccc(C(=O)N2CCN(CCc3ccccc3)CC2)c(=O)[nH]1`, -7.1%.
On to `COc1ccc(CNCC2CNc3cc(C)nn3C2)cn1` (stereo not given), for which the cytotoxicity at 10 µM was -16.5%.
For the compound `CC(C)c1n[nH]c(C2CN(C(=O)c3ccnc(C4CC4)n3)CCO2)n1` (stereo not given), the cytotoxicity at 10 µM is -12.6%.
Consider `CC(=O)Nc1nc(C(=O)NC(C)c2ccncc2)cs1` (stereo not given), for which the cytotoxicity at 10 µM is -6.5%.
As for `Cc1cc(C[S+]([O-])CC(=O)NCC(C)C)no1` (stereo not given), the figure is -4.17%; as for `CCc1nc(C2CCCN2CC(=O)Nc2c(C)n[nH]c2C)no1` (stereo not given), -3.79%.
For `CCOc1ccc(Cl)c(C(=O)N2CCN(C(=O)c3ccoc3C)CC2)n1` the value was -6.69%; for `CNC(=O)NC(=O)CN1CCC(c2cccc(F)c2)C1` (stereo not given), -8.75%.
In the case of `CC1c2ncc(COc3cccnc3)n2CCN1C(=O)C1=CCCCC1` (stereo not given), the cytotoxicity at 10 µM stood at 3.39%.
As for `COCc1nn(C(C)C)c2c1CCN(Cc1ccc(C)s1)C2`, the figure is -5.82%.
For `CCN1CCn2c(C)cnc2C12CCN(C(=O)COC)CC2` the value was 6.5%.
For `O=C1C[C@H]2[C@@H](CCN2C(=O)c2ccoc2)N1CCN1CCOCC1` the value was -5.26%; for `COCC1CN(Cc2ccoc2)Cc2nnn(C)c21` (stereo not given), -3.73%; for `Cc1cccc(CN2CCCC3(CCC(=O)N3CCN(C)C)CC2)n1` (stereo not given), -0.891%.
`O=C1N(c2ccsc2)CCC12CCCN(Cc1ccccn1)C2` (stereo not given): the cytotoxicity at 10 µM stood at 2.03%.
As for `CC1=N[C@@]2(CC[C@@H]3CN(CC(=O)N(C)C)C[C@@H]32)C(=O)N1CC(C)C`, the cytotoxicity at 10 µM came out at 9.66%.
As for `COCCN1CCC2(COCc3cnc(N(C)C)nc32)C1` (stereo not given), the cytotoxicity at 10 µM was 1.39%.
For `Cn1cc(CN2CCn3cc(Cn4cccn4)nc3C2)cn1`, the cytotoxicity at 10 µM amounted to 4.49%.
As for `O=C(NCC1CC1)C1CCC2(CCN(C(=O)c3ccncc3)CC2)O1` (stereo not given), the cytotoxicity at 10 µM is -0.0368%.
Consider `COC[C@H]1CC[C@@H]2[C@@H](CCN2Cc2ccco2)O1`, for which the cytotoxicity at 10 µM was -137%.
For `COCc1ncn2c1CN(C(=O)c1ccc3ccccc3n1)CC2` the value was 8.42%.
Regarding `OC(CN1CCN(Cc2cc(F)ccc2F)CC1)C1CC1` (stereo not given), the cytotoxicity at 10 µM turned out to be 0.353%.
Consider `Cc1cnc(N2CCn3c(CN4CCOCC4)nnc3C2)nc1`, for which the cytotoxicity at 10 µM was -153%.
Take `CCc1ncnc2c1CCN(Cc1ccc3c(c1)OCO3)CC2`: the cytotoxicity at 10 µM was -139%.
On to `CN(C)C(=O)N1C[C@H](Oc2ccccn2)[C@H]2OCCC[C@H]21`, for which the cytotoxicity at 10 µM amounted to 6.07%.
As for `Cc1cccc(CN2CC[C@@H]3[C@@H]2CCN3C(=O)c2cc(C)oc2C)n1`, the figure is -4.42%; as for `O=C(Cn1c(=O)[nH]c2cn(-c3ccccc3)c(=O)n21)NC1CCCCC1`, -0.2%.

Source of the values: ChEMBL document CHEMBL4513216, “Probing the Open Global Health Chemical Diversity Library for Multistage-Active Starting Points for Next-Generation Antimalarials” (ACS Infect Dis, 2020).
